The source made the active and inactive calls. The rule behind the calls is not given here.
Legend:
Candida albicans = test: Antifungal activity against Candida albicans ATCC 90029 at 200 ug/disk by standard disk assay; type: functional, organism-based
Bacillus subtilis = test: Antibacterial activity against Bacillus subtilis ATCC 6051 at 200 ug/disk by standard disk assay; type: functional; details: read-out: IZ
Summary of the method: (§1)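 Paper-disk diffusion assay with 200 µg of test material loaded per disk. Activity was read as the zone of inhibition, recorded in mm.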

Aspergillus flavus = test: Antifungal activity against Aspergillus flavus NRRL 6541 at 200 ug/disk by standard disk assay; type: functional, organism-based
Staphylococcus aureus = test: Antibacterial activity against Staphylococcus aureus ATCC 29213 at 200 ug/disk by standard disk assay; type: functional; details: read-out: IZ; summary of the method: as §1

`CCC1OC(=O)c2c(OC)cc(=O)oc21` (stereo not drawn) [ANNULARIN F] was tested, and the Activity (Candida albicans) was “inactive” and the zone of inhibition at 200 µg/disc (Bacillus subtilis) was 8 mm.
`CCCc1oc(=O)cc(OC)c1CO` was tested, and the Activity (Candida albicans) was “inactive” and the zone of inhibition at 200 µg/disc (Bacillus subtilis) was 8 mm.
With `CCCc1oc(=O)cc(OC)c1C` the Activity (Aspergillus flavus) was “inactive”.
For `CC[C@H](O)c1oc(=O)cc(OC)c1CO`, the zone of inhibition at 200 µg/disc (Staphylococcus aureus) was 14 mm, the Activity (Candida albicans) was “inactive” and the zone of inhibition at 200 µg/disc (Bacillus subtilis) was 8 mm.

— ChEMBL document CHEMBL1147227, “Annularins A-H: new polyketide metabolites from the freshwater aquatic fungus Annulatascus triseptatus” (2003)
